Results pooled from the literature.
Compare with care: the assays were run in different laboratories.
Mapk1: Mitogen-activated protein kinase 1 (Mapk1, Mus musculus, UniProt P63085)
PARP3: Protein mono-ADP-ribosyltransferase PARP3 (PARP3, Homo sapiens, UniProt Q9Y6F1)
ADRA1B: Alpha-1B adrenergic receptor (ADRA1B, Homo sapiens, UniProt P35368)

CCN(CC)CCNC(=O)c1c(C)[nH]c(/C=C2\C(=O)Nc3ccc(F)cc32)c1C — inhibition (Mapk1; enzyme activity, inhibitor; 10 µM): -14%
Ic1cccc2cnccc12 — inhibition (PARP3; enzyme activity, inhibitor; 10 µM): 7%
CCN(CC)c1ccc(C2Nc3ccc(C(=O)c4ccccc4)cc3NC3=C2C(=O)CC(C)(C)C3)cc1 (stereo not drawn) — inhibition (ADRA1B; ligand displacement, radioligand; 10 µM): -5%
N#Cc1cc(Cn2c(N3CCCC3)nc3ccccc32)ccc1F — inhibition (ADRA1B; ligand displacement; 10 µM): -7.54%
O=C(O)Cc1ccccc1Nc1c(F)cccc1Cl — inhibition (Prostaglandin G/H synthase 2 (Ptgs2, Mus musculus, UniProt Q05769); enzyme activity, inhibitor; 10 µM, with preincubation): 25%
O=C1NCCCc2c(O)cccc21 — inhibition (PARP3; enzyme activity, inhibitor; 10 µM): 20%
CCN1CCN(Cc2ccc(NC(=O)c3ccc(C)c(Oc4ccnc5[nH]ccc45)c3)cc2C(F)(F)F)CC1 — inhibition (Microtubule-associated serine/threonine-protein kinase 4 (MAST4, Homo sapiens, UniProt O15021); target engagement in cells, inhibitor, chemoproteomics; Huh-7; 10 µM): -28.8%
Oc1cccc(Nc2nc(-c3ccc(F)cc3F)cs2)c1 — inhibition (ADRA1B; cell-free assay; 10 µM): 16.4%
CCN(c1cc(C#CCN2CCOCC2)cc(C(=O)NCc2c(C)cc(C)[nH]c2=O)c1C)[C@H]1CC[C@H](N(C)CCOC)CC1 — inhibition (Histone-lysine N-methyltransferase NSD3 (NSD3, Homo sapiens, UniProt Q9BZ95); enzyme activity, inhibitor; 1 µM): 16%
O=C1N=C(N2CCCCN2)S/C1=C\c1ccc(F)cc1O — inhibition (Corticotropin-releasing factor receptor 1 (CRHR1, Homo sapiens, UniProt P34998); ligand displacement, radioligand; 10 µM): < 10%
O=C1CCCc2c(O)cccc2N1 — inhibition (PARP3; enzyme activity, inhibitor; 10 µM): 0%
CNC(=O)c1cc2c(Oc3ccc(NC(=O)C4(C(=O)Nc5ccc(F)cc5)CC4)cc3)ccnc2cc1OC — inhibition (Hepatocyte growth factor receptor (MET, Homo sapiens, UniProt P08581, D1228H); enzyme activity, inhibitor, radiometric; 1 µM): 103%
CC/C(=N\NC(=O)NCc1cccc(O)c1)c1ccc(O)c(C)c1O — inhibition (cAMP-dependent protein kinase catalytic subunit gamma (PRKACG, Homo sapiens, UniProt P22612); enzyme activity, inhibitor; 0.1 µM): 91%
CN(C)C1CCN(CC#Cc2nn(C3CCCC3)c3nc(NCc4ccccc4)ncc23)C1 (stereo not drawn) — inhibition (Macrophage colony-stimulating factor 1 receptor (CSF1R, Homo sapiens, UniProt P07333); enzyme activity, inhibitor, FRET; 1 µM): 82%
Cc1ccc(Nc2nccc(N(C)c3ccc4c(C)n(C)nc4c3)n2)cc1S(N)(=O)=O — inhibition (Mapk1; enzyme activity, inhibitor; 10 µM): 3%
Cn1cnc(Br)c1C1=CN(c2ncnc3[nH]cnc23)CCS1 — inhibition (Myosin-IIIa (MYO3A, Homo sapiens, UniProt Q8NEV4); enzyme activity, inhibitor, radiometric; 50 nM): 19.3%
O=C1NCCCc2ccc(F)cc21 — inhibition (PARP3; enzyme activity, inhibitor; 10 µM): 63%
O=C(c1ccc(Cl)cc1)N(Cc1ccccc1)C1CCCCC1 — inhibition (ADRA1B; cell-free assay; 10 µM): 11.3%
